Calls of active or inactive are those of the source. No cut-off for these calls is given here.
Assays:
[1] = tested on: Mus musculus; assay: Restoration of T cell proliferation in Balb/c mouse splenocytes infected with Leishmania donovani amastigote forms at 25 mg/kg, ip co-treated with 5 mg/kg, po miltefosine administered for 5 consecutive days measured on day 7 post last treatment followed by soluble Leishmania donovani promastigote antigen-stimulation for 72 hrs by MTT assay relative to control; type: functional
Summary of the method: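 Splenocytes from treated infected BALB/c mice (day 4 or 7 post-treatment) isolated by Ficoll gradient, plated at 10^5/well in triplicate in phenol red-free RPMI 1640, stimulated with 5 μg/mL SLA for 72 h at 37 °C, 5% CO2. Proliferation read by MTT (0.5 mg/mL), formazan dissolved in DMSO, OD 540 nm.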

[2] = Half life in Swiss mouse at 50 mg/kg, po by LC-MS/MS analysis; type: ADME, organism-based; settings: in vivo
[3] = tested on: Mus musculus; assay: Increase in TNFalpha level in Balb/c mouse splenocytes infected with Leishmania donovani amastigote forms at 25 mg/kg, ip co-treated with 5 mg/kg, po miltefosine administered for 5 consecutive days measured on day 7 post last treatment by sandwich ELISA relative to control; type: functional
Summary of the method: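 BALB/c mice infected with L. donovani (15 days); treatment for 5 consecutive days, test compound i.p. in 8% DMSO/water, miltefosine oral in TDW; sacrificed day 4 and day 7 post-treatment, n = 5 per group. Splenocytes (2×10^6) cultured 72 h in phenol red-free RPMI 1640 with 5 μg/mL SLA; supernatant cytokines by sandwich ELISA.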

[4] = tested on: Leishmania donovani; assay: Antileishmanial activity against Leishmania donovani MHOM/IN/80/DD8 promastigote forms harboring luciferase gene at 50 uM after 72 hrs by Steady-Glo reagent based luminescence assay relative to control; type: functional; settings: MHOM/IN/80/DD8, 72 h, read-out: GI
Summary of the method: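 Exponential-phase Dd8-Luc promastigotes at 1×10^6/mL in M199 with 10% FBS, 24 °C, given 50 and 25 µM for 72 h. Vehicle 0.1% DMSO. Steady-Glo added 1:1, luminescence (RLU) read. IC50 from four-parameter Hill regression, derived only where inhibition exceeded 90%. Means of at least three independent experiments.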

[5] = tested on: Mus musculus; assay: Increase in IFN-gamma level in Balb/c mouse splenocytes infected with Leishmania donovani amastigote forms at 25 mg/kg, ip co-treated with 5 mg/kg, po miltefosine administered for 5 consecutive days measured on day 4 post last treatment by sandwich ELISA relative to control; type: functional
Summary of the method: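 Splenocytes (2×10^6) from treated infected BALB/c mice taken on day 4 or 7 post-treatment. Cultured in phenol-red-free RPMI 1640 with 5 μg/mL soluble L. donovani antigen for 72 h at 37 °C, 5% CO2. Supernatant cytokines measured by sandwich ELISA against a standard curve. Mean ± SD, n = 5 mice per group, three independent experiments.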

[6] = tested on: Leishmania donovani; assay: Antileishmanial activity against Leishmania donovani amastigote forms infected in Balb/c mouse assessed as reduction in spleen weight at 12.5 to 200 mg/kg, ip administered for 5 consecutive days co-treated with 5 to 25 mg/kg, po miltefosine; type: functional, organism-based

## COc1ccc(C2C3=C(CCC3=O)Nc3c2c(-c2c[nH]c4ccccc24)nn3-c2ccc(Cl)c(Cl)c2)cc1OC (stereo unspecified)
[1]
  fold change (FC): 8.4
[2]
  half-life: 4.81 h
[3]
  fold change (FC): 7.3
[4]
  inhibition of growth at 50 µM: 93.3%
[5]
  fold change (FC): 9.1
[6]
  Activity: Active

Source: ChEMBL document CHEMBL3992522, “Antileishmanial Activity of Pyrazolopyridine Derivatives and Their Potential as an Adjunct Therapy with Miltefosine” (J Med Chem, 2017)
